ANO1 activ – activates or potentiates the mouse TMEM16A chloride channel. HEK293 TMEM16A/YFP-H148Q/I152L, iodide quench fluorescence; stronger effect = lower value. B-score at 10 µM. 0.3% of 340,000 active. AID 623877;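 active means fluorescence-ratio B-score plate-corrected deviation score at least 3 library SD below zero, with starting fluorescence score within 5 deviations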;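 further: channel opened by trigger with iodide after compound preincubation; score built on the fluorescence ratio of max minus min over baseline; more negative score means more quench and so TMEM16A activation or potentiation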
Beta apoptosis – beta cell apoptosis inhibition; INS-1E cytokine-induced death, ATP luminescence, 48 h; percent of positive-control rescue, neutral wells zero; protection from apoptosis, % (no concentration beside the values); 0.8% of 300,000 active;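 active means Every replicate reaches about 75%, or at least half do and their mean reaches it too, limit read from the data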;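 further: 0% = cytokine-treated negative control wells and 100% = positive control rescue; higher means more ATP so stronger rescue from cytokine killing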
MC4R antagonist – antagonists of human melanocortin 4 receptor (MC4R). MC4R-expressing cells, MTII-stimulated cAMP, LANCE TR-FRET. inhibition, % at 6.5 µM. 0.48% of 360,000 active. AID 540295;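 active means inhibition above its plate's cutoff, the mean of tested wells on that plate plus 3 SD, cut at about 29% in these data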;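 further: 0% = Melanotan II alone and 100% = Melanotan II plus saturating MCL0020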
Target sequence (P32245 whole entry, looked up): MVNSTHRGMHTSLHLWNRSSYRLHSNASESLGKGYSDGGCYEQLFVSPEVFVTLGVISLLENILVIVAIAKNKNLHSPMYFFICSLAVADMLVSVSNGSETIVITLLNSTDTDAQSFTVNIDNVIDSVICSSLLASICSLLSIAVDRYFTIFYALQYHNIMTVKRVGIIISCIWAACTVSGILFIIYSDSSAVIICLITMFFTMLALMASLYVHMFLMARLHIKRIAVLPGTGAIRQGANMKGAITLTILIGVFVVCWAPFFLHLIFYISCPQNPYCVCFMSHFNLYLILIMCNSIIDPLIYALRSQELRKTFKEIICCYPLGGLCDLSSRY
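Material: U2OS-MC4R stable cell line | Reagent: Melanotan II challenge after compound preincubation | Doses: One concentration, 6.5 µM nominal | Incubation: 30-min compound preincubation, 1-h Melanotan II challenge, 1-h detection, room temperature | Signal: TR-FRET cAMP assay | Replicates: One well per compound, no replicates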
TMEM16A inh – mouse TMEM16A channel inhibition, primary screen; HEK293 TMEM16A/YFP iodide influx fluorescence, ionomycin; normalized B-score (activity score, 25-100; higher = stronger inhibition) at 10 µM; 1.2% of 310,000 active; AID 588511;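 active means ratio plate-corrected score three or more library SD toward inhibition, starting fluorescence score within five deviations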;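 further: score derived from kinetic fluorescence span divided by baseline fluorescence per well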
MC4R barr agon – human MC4R agonism via beta-arrestin; AID 540308; P32245; 0.98% of 360,000 active; activation, % at 8.9 µM; U2OS MC4R beta-arrestin complementation, luminescence; percent of melanotan II response, DMSO zero;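 active means activation above a per-plate cutoff, the mean activation of sample wells on that plate plus 3 SD, cut at about 8% in these data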
CSC inhib – blocks cancer stem cells; 1.1% of 300,000 active; cancer stem cell-like cells viability, luminescence; inhibition, % at 7.5 µM; in the data active means inhibition above about 75%; tested in HMLE shEcad cells
Starred values were filed as active, the others as inactive; i = inactive; · = no result shown. Only some compounds are listed: those with a hit (about 3.8% of all), similar ones and a draw of the others.

SMILES	ANO1 activ	Beta apoptosis	MC4R antagonist	TMEM16A inh	MC4R barr agon	CSC inhib
CCOC(=O)c1ccc(Nc2cc(C)nc(-c3ccccc3O)n2)cc1	i	10	1	i	1	43
CCCCNc1c(-c2ccc(SC(C)CC)cc2)nc2ccccn12 (stereo unspecified)	i	16	10	100*	0	92*
O=C(c1ccc(OCCN2CCCCC2)cc1)c1c(-c2ccc(O)cc2)sc2cc(O)ccc12	i	-2	-7	i	-1	85*
O=C1NCN(c2ccccc2)C12CCN(CCCC(c1ccc(F)cc1)c1ccc(F)cc1)CC2	i	1	4	i	7	78*
Cc1cc(OCC(O)CNC(C)c2ccccc2)ccc1C(C)C (stereo unspecified)	i	-3	0	i	9.2*	8
COc1ccc2[nH]c3c(c2c1)CCN1C(=O)C(CC(=O)NC(C)(C)C)C[C@H](C(=O)N(C(C)C)C(C)C)[C@@]31C (stereo partly specified)	·	·	4	·	-1	·
Cc1sc2cc3c(c(C(=O)c4ccccc4)[n+]2c1C)-c1cccc2cccc-3c12	·	100*	·	100*	·	35
CCOC(=O)c1ccc(NC(=O)c2ccc3c(c2)C(=O)N(Cc2cccnc2)C3=O)cc1	i	-2	4	i	2	3
COc1ccccc1N1CCN(CC(=O)Nc2nc(C)c(C(=O)N(C)C)s2)CC1	i	-3	-1	i	0	-5
CC(C(=O)N1CCCC1)N(C)CC(=O)Nc1cccc(F)c1 (stereo unspecified)	i	1	2	·	-1	·
CCSc1ccc([C@@H]2[C@H]3C(=O)N(CC)C(=O)[C@H]3[C@]3(C(=O)OC)CCCCN23)cc1OC	i	0	8	·	-1	·
COc1ccc(-n2c(C)cc(C(=O)CCl)c2C)cc1	i	38	-14	i	-4	95*
CCOC(=O)Cc1ccc(NC(=O)c2ccccc2Br)cc1	i	2	12	i	-1	4
COc1ccc(CNC(=O)COC(=O)/C=C/c2cccc(Cl)c2)cc1	i	0	12	·	8.3*	-6
CC1(C)Oc2c(ccc(O)c2CN2CCOCC2)C2=C1CCCC2	i	·	11	·	3	·
COc1ccccc1N(C)S(=O)(=O)c1ccc(C(=O)OCC(=O)N(C)c2ccccc2)cc1	i	1	4	i	-3	0
O=C(CN1CCN(C(=O)C2CCN(C(=O)/C=C/c3ccccc3)CC2)CC1)Nc1ccccc1Cl	i	·	0	·	3	·
O=C(CCCCCCCCCCC(=O)NCc1cccnc1)NCc1cccnc1	i	112*	9	i	-1	72
COc1cccc(NC(=O)CN2C(=O)NC(C)(CCC(C)C)C2=O)c1 (stereo unspecified)	i	-3	-4	i	-2	0
COC(=O)[C@@]12CCCN1[C@H](c1ccc(-c3cccc(Cl)c3)cc1)[C@H]1C(=O)N(C)C(=O)[C@H]12	i	0	16	i	2	6
O=S(=O)(Nc1nc(-c2sccc2Cl)cs1)c1cc(Cl)ccc1Cl	i	2	-3	100*	4	119*
COc1ccc(Nc2nc(N3CCCC3)c3ccccc3n2)cc1	i	81*	-14	i	4	-10
CC(=O)Nc1ccc(NC(=O)CSc2nnc(-c3ccc4c(c3)OCO4)o2)cc1	i	0	10	·	1	5
COc1ccc(C(=O)CC(C(=O)O)c2ccc(OC)c(OC)c2)cc1OC (stereo unspecified)	·	·	7	·	0	·
Cc1cccc(Nc2nc(NCc3ccco3)c3ccccc3n2)c1	i	91*	-3	25*	0	113*
SMILES	ANO1 activ	Beta apoptosis	MC4R antagonist	TMEM16A inh	MC4R barr agon	CSC inhib
Cc1ccc(-c2cc(-c3ccccc3)c(C#N)c(Br)n2)cc1	i	6	9	i	-1	0
CC(=O)Nc1ccc(NC(=O)C(C)OC(=O)CCC2CCCCC2)cc1 (stereo unspecified)	i	1	-2	i	-1	-6
C#CCOCCOCCOCCNc1nc(N2CCN(C(=O)CCCCCCCCCCNC(=O)Cn3cc(C[C@@H](C)O)nn3)CC2)nc(N2CCN(C(=O)CCCCCCCCCCNC(=O)[C@H](CCCCN)n3cc(C[C@@H](C)CC)nn3)CC2)n1	i	63	32*	i	1	89*
COc1cc2[nH]c3c(N4CCN(c5ccc(Cl)cc5)CC4)ncnc3c2cc1OC	i	29	20	i	12*	-8
CC(C)C(=O)N1CCN(c2ccc(NC(=O)c3ccc4c(c3)OCCO4)cc2Cl)CC1	i	16	-9	100*	3	·
O=S(=O)(c1cccc2ccccc12)N1CCSC1	i	-10	0	i	0	12

Source: PubChem (several laboratories)
